Experimental data: ChEMBL document CHEMBL1151448, “Comparative antianaerobic activities of doripenem determined by MIC and time-kill analysis” (2008)
In brackets after ≈: the same amount, converted by molar mass.

Tests used:
Assay type in all cases: functional
Bacteroides fragilis [1] = test: Antimicrobial activity against beta lactamase-positive Bacteroides fragilis isolated from intra-abdominal infection and pelvic inflammatory disease patients after 48 hrs by agar dilution method
In short: (§1)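 CLSI agar dilution on brucella blood agar supplemented with laked sheep blood, hemin and vitamin K. Inocula of about 1 × 10^5 CFU/spot were applied by Steers replicator, and plates were incubated 48 h at 35°C in an anaerobic glove box. MIC was the concentration giving marked growth reduction versus the anaerobic control plate. QC strains were included each run, and β-lactamase was detected by Cefinase disk.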

[2] = test system: Bacteroides thetaiotaomicron; test: Antimicrobial activity against beta lactamase-positive Bacteroides thetaiotaomicron isolated from intra-abdominal infection and pelvic inflammatory disease patients after 48 hrs by agar dilution method; in short: as §1
Bacteroides fragilis [3] = test: Antimicrobial activity against beta lactamase-positive Bacteroides fragilis isolated from intra-abdominal infection and pelvic inflammatory disease patients after 48 hrs by time kill analysis
In short: (§2)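 The MIC was read by inspecting macrodilution time-kill tubes. Vials held prereduced brucella broth with 5% laked horse blood cells, hemin 5 μg/ml and vitamin K1 1 μg/ml. Final inoculum was 10^6–10^7 CFU/ml, prepared inside the anaerobe chamber. Vials were incubated 48 h at 35°C in a shaking water bath.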

Prevotella intermedia [4] = test: Antimicrobial activity against beta lactamase-positive Prevotella intermedia isolated from intra-abdominal infection and pelvic inflammatory disease patients after 48 hrs by time kill analysis; in short: as §2
Finegoldia magna [5] = test: Antimicrobial activity against beta lactamase-positive Finegoldia magna isolated from intra-abdominal infection and pelvic inflammatory disease patients after 48 hrs by time kill analysis; in short: as §2
Fusobacterium nucleatum [6] = test: Antimicrobial activity against beta lactamase-positive Fusobacterium nucleatum isolated from intra-abdominal infection and pelvic inflammatory disease patients after 48 hrs by time kill analysis; in short: as §2
Clostridium perfringens [7] = test: Antimicrobial activity against Clostridium perfringens isolated from intra-abdominal infection and pelvic inflammatory disease patients after 48 hrs by time kill analysis
In short: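 Macrodilution in prereduced brucella broth with 5% laked horse blood cells, 5 μg/ml hemin and 1 μg/ml vitamin K1. Final inoculum 10^6 to 10^7 CFU/ml, prepared inside the anaerobe chamber. Vials incubated 48 h at 35°C in a shaking water bath. MIC read by inspecting the time-kill tubes, alongside an antibiotic-free growth control.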

Bacteroides ovatus = test: Antimicrobial activity against beta lactamase-positive Bacteroides ovatus isolated from intra-abdominal infection and pelvic inflammatory disease patients after 48 hrs by agar dilution method; in short: as §1
Phocaeicola vulgatus = test: Antimicrobial activity against beta lactamase-positive Bacteroides vulgatus isolated from intra-abdominal infection and pelvic inflammatory disease patients after 48 hrs by agar dilution method; in short: as §1
[8] = test system: Parabacteroides distasonis; test: Antimicrobial activity against beta lactamase-positive Bacteroides distasonis isolated from intra-abdominal infection and pelvic inflammatory disease patients after 48 hrs by agar dilution method; in short: as §1
Prevotella bivia = test: Antimicrobial activity against beta lactamase-positive Prevotella bivia isolated from intra-abdominal infection and pelvic inflammatory disease patients after 48 hrs by agar dilution method; in short: as §1
Prevotella disiens = test: Antimicrobial activity against beta lactamase-positive Prevotella disiens isolated from intra-abdominal infection and pelvic inflammatory disease patients after 48 hrs by agar dilution method; in short: as §1
Prevotella intermedia [9] = test: Antimicrobial activity against beta lactamase-positive Prevotella intermedia isolated from intra-abdominal infection and pelvic inflammatory disease patients after 48 hrs by agar dilution method; in short: as §1
Prevotella nigrescens = test: Antimicrobial activity against beta lactamase-positive Prevotella nigrescens isolated from intra-abdominal infection and pelvic inflammatory disease patients after 48 hrs by agar dilution method; in short: as §1
[10] = test system: Prevotella melaninogenica; test: Antimicrobial activity against beta lactamase-positive Prevotella melaninogenica isolated from intra-abdominal infection and pelvic inflammatory disease patients after 48 hrs by agar dilution method; in short: as §1
Prevotella denticola = test: Antimicrobial activity against beta lactamase-positive Prevotella denticola isolated from intra-abdominal infection and pelvic inflammatory disease patients after 48 hrs by agar dilution method; in short: as §1
Prevotella corporis = test: Antimicrobial activity against beta lactamase-positive Prevotella corporis isolated from intra-abdominal infection and pelvic inflammatory disease patients after 48 hrs by agar dilution method; in short: as §1
Prevotella buccae = test: Antimicrobial activity against beta lactamase-positive Prevotella buccae isolated from intra-abdominal infection and pelvic inflammatory disease patients after 48 hrs by agar dilution method; details: Segatella buccae; in short: as §1
[11] = test system: Porphyromonas asaccharolytica; test: Antimicrobial activity against Porphyromonas asaccharolyticus isolated from intra-abdominal infection and pelvic inflammatory disease patients after 48 hrs by agar dilution method; in short: as §1
Porphyromonas gingivalis = test: Antimicrobial activity against Porphyromonas gingivalis isolated from intra-abdominal infection and pelvic inflammatory disease patients after 48 hrs by agar dilution method; in short: as §1
Porphyromonas levii = test: Antimicrobial activity against Porphyromonas levii isolated from intra-abdominal infection and pelvic inflammatory disease patients after 48 hrs by agar dilution method; in short: as §1
Fusobacterium nucleatum [12] = test: Antimicrobial activity against beta lactamase-positive Fusobacterium nucleatum isolated from intra-abdominal infection and pelvic inflammatory disease patients after 48 hrs by agar dilution method; in short: as §1
[13] = test system: Fusobacterium necrophorum; test: Antimicrobial activity against Fusobacterium necrophorum isolated from intra-abdominal infection and pelvic inflammatory disease patients after 48 hrs by agar dilution method; in short: as §1
Fusobacterium varium = test: Antimicrobial activity against Fusobacterium varium isolated from intra-abdominal infection and pelvic inflammatory disease patients after 48 hrs by agar dilution method; in short: as §1
Fusobacterium mortiferum = test: Antimicrobial activity against beta lactamase-positive Fusobacterium mortiferum isolated from intra-abdominal infection and pelvic inflammatory disease patients after 48 hrs by agar dilution method; in short: as §1
Finegoldia magna [14] = test: Antimicrobial activity against Finegoldia magna isolated from intra-abdominal infection and pelvic inflammatory disease patients after 48 hrs by agar dilution method; in short: as §1
Parvimonas micra = test: Antimicrobial activity against Micromonas micros isolated from intra-abdominal infection and pelvic inflammatory disease patients after 48 hrs by agar dilution method; in short: as §1
[15] = test system: Peptostreptococcus anaerobius; test: Antimicrobial activity against Peptostreptococcus anaerobius isolated from intra-abdominal infection and pelvic inflammatory disease patients after 48 hrs by agar dilution method; in short: as §1
Anaerococcus prevotii = test: Antimicrobial activity against Anaerococcus prevotii isolated from intra-abdominal infection and pelvic inflammatory disease patients after 48 hrs by agar dilution method; in short: as §1
Anaerococcus tetradius = test: Antimicrobial activity against Anaerococcus tetradius isolated from intra-abdominal infection and pelvic inflammatory disease patients after 48 hrs by agar dilution method; in short: as §1
[16] = test system: Peptoniphilus asaccharolyticus; test: Antimicrobial activity against Peptoniphilus asaccharolyticus isolated from intra-abdominal infection and pelvic inflammatory disease patients after 48 hrs by agar dilution method; in short: as §1
Clostridium perfringens [17] = test: Antimicrobial activity against Clostridium perfringens isolated from intra-abdominal infection and pelvic inflammatory disease patients after 48 hrs by agar dilution method
In short: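 CLSI agar dilution on brucella blood agar supplemented with laked sheep blood, hemin and vitamin K. Inoculum about 1 × 10^5 CFU/spot, applied by Steers replicator. Plates incubated 48 h at 35°C in an anaerobic glove box. MIC is the concentration giving marked growth reduction versus the anaerobic control plate. Standard QC strains included in each run.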

Clostridioides difficile = test: Antimicrobial activity against Clostridium difficile isolated from intra-abdominal infection and pelvic inflammatory disease patients after 48 hrs by agar dilution method; in short: as §1
[Clostridium] innocuum = Antimicrobial activity against Clostridium innocuum isolated from intra-abdominal infection and pelvic inflammatory disease patients after 48 hrs by agar dilution method; in short: as §1
Thomasclavelia ramosa = test: Antimicrobial activity against Clostridium ramosum isolated from intra-abdominal infection and pelvic inflammatory disease patients after 48 hrs by agar dilution method; in short: as §1
[18] = test system: Paraclostridium bifermentans; test: Antimicrobial activity against Clostridium bifermentans isolated from intra-abdominal infection and pelvic inflammatory disease patients after 48 hrs by agar dilution method; in short: as §1
[19] = test system: Enterocloster clostridioformis; test: Antimicrobial activity against Clostridium clostridioforme isolated from intra-abdominal infection and pelvic inflammatory disease patients after 48 hrs by agar dilution method; in short: as §1
[20] = test system: Paeniclostridium sordellii; test: Antimicrobial activity against Clostridium sordellii isolated from intra-abdominal infection and pelvic inflammatory disease patients after 48 hrs by agar dilution method; details: Paraclostridium sordellii; in short: as §1
[21] = test system: Clostridium paraputrificum; test: Antimicrobial activity against Clostridium paraputrificum isolated from intra-abdominal infection and pelvic inflammatory disease patients after 48 hrs by agar dilution method; in short: as §1
Clostridium cadaveris = test: Antimicrobial activity against Clostridium cadaveris isolated from intra-abdominal infection and pelvic inflammatory disease patients after 48 hrs by agar dilution method; in short: as §1

CO/N=C(\C(=O)N[C@@H]1C(=O)N2C(C(=O)O)=C(CSc3nc(=O)c(O)nn3C)CS[C@H]12)c1csc(N)n1 [CEFTRIAXONE]
MIC50 (Bacteroides fragilis [1]): 64 µg/mL (≈ 115 µM)
MIC90 (Bacteroides fragilis [1]): > 128 µg/mL
MIC50 [2]: > 128 µg/mL
MIC90 [2]: > 128 µg/mL
MIC (Bacteroides fragilis [3]): 0.25 µg/mL (≈ 0.451 µM)
MIC (Prevotella intermedia [4]): 0.125 µg/mL (≈ 0.225 µM)
MIC (Finegoldia magna [5]): 8 µg/mL (≈ 14.4 µM)
MIC (Fusobacterium nucleatum [6]): 0.125 µg/mL (≈ 0.225 µM)
MIC (Clostridium perfringens [7]): 2 µg/mL (≈ 3.61 µM)
MIC50 (Bacteroides ovatus): 64 µg/mL (≈ 115 µM)
MIC90 (Bacteroides ovatus): > 128 µg/mL
MIC50 (Phocaeicola vulgatus): 16 µg/mL (≈ 28.9 µM)
MIC90 (Phocaeicola vulgatus): > 128 µg/mL
MIC50 [8]: 8 µg/mL (≈ 14.4 µM)
MIC90 [8]: > 128 µg/mL
MIC50 (Prevotella bivia): 8 µg/mL (≈ 14.4 µM)
MIC90 (Prevotella bivia): 64 µg/mL (≈ 115 µM)
MIC50 (Prevotella disiens): 2 µg/mL (≈ 3.61 µM)
MIC90 (Prevotella disiens): 64 µg/mL (≈ 115 µM)
MIC50 (Prevotella intermedia [9]): 4 µg/mL (≈ 7.21 µM)
MIC90 (Prevotella intermedia [9]): 64 µg/mL (≈ 115 µM)
MIC50 (Prevotella nigrescens): 4 µg/mL (≈ 7.21 µM)
MIC90 (Prevotella nigrescens): 16 µg/mL (≈ 28.9 µM)
MIC50 [10]: 4 µg/mL (≈ 7.21 µM)
MIC90 [10]: 16 µg/mL (≈ 28.9 µM)
MIC50 (Prevotella denticola): 4 µg/mL (≈ 7.21 µM)
MIC90 (Prevotella denticola): 64 µg/mL (≈ 115 µM)
MIC50 (Prevotella corporis): 4 µg/mL (≈ 7.21 µM)
MIC90 (Prevotella corporis): 32 µg/mL (≈ 57.7 µM)
MIC50 (Prevotella buccae): 0.25 µg/mL (≈ 0.451 µM)
MIC90 (Prevotella buccae): 4 µg/mL (≈ 7.21 µM)
MIC [11]: ≤ 0.125 µg/mL
MIC (Porphyromonas gingivalis): ≤ 0.125 µg/mL
MIC (Porphyromonas levii): ≤ 0.125 µg/mL
MIC50 (Fusobacterium nucleatum [12]): 0.25 µg/mL (≈ 0.451 µM)
MIC90 (Fusobacterium nucleatum [12]): 0.5 µg/mL (≈ 0.902 µM)
MIC50 [13]: ≤ 0.125 µg/mL
MIC90 [13]: 0.5 µg/mL (≈ 0.902 µM)
MIC50 (Fusobacterium varium): 4 µg/mL (≈ 7.21 µM)
MIC90 (Fusobacterium varium): 8 µg/mL (≈ 14.4 µM)
MIC50 (Fusobacterium mortiferum): 0.25 µg/mL (≈ 0.451 µM)
MIC90 (Fusobacterium mortiferum): ≥ 128 µg/mL
MIC50 (Finegoldia magna [14]): 8 µg/mL (≈ 14.4 µM)
MIC90 (Finegoldia magna [14]): 8 µg/mL (≈ 14.4 µM)
MIC (Parvimonas micra): ≤ 0.125 µg/mL
MIC50 (Parvimonas micra): ≤ 0.125 µg/mL
MIC90 (Parvimonas micra): 1 µg/mL (≈ 1.8 µM)
MIC [15]: 0.5 µg/mL (≈ 0.902 µM)
MIC50 [15]: 0.5 µg/mL (≈ 0.902 µM)
MIC90 [15]: 16 µg/mL (≈ 28.9 µM)
MIC (Anaerococcus prevotii): ≤ 0.125 µg/mL
MIC (Anaerococcus tetradius): 0.25 µg/mL (≈ 0.451 µM)
MIC50 (Anaerococcus tetradius): 0.25 µg/mL (≈ 0.451 µM)
MIC [16]: ≤ 0.125 µg/mL
MIC50 [16]: ≤ 0.125 µg/mL
MIC90 [16]: 1 µg/mL (≈ 1.8 µM)
MIC50 (Clostridium perfringens [17]): 2 µg/mL (≈ 3.61 µM)
MIC90 (Clostridium perfringens [17]): 4 µg/mL (≈ 7.21 µM)
MIC50 (Clostridioides difficile): 64 µg/mL (≈ 115 µM)
MIC90 (Clostridioides difficile): 64 µg/mL (≈ 115 µM)
MIC50 ([Clostridium] innocuum): 16 µg/mL (≈ 28.9 µM)
MIC50 (Thomasclavelia ramosa): 0.5 µg/mL (≈ 0.902 µM)
MIC [18]: 0.25 µg/mL (≈ 0.451 µM)
MIC [19]: 64 µg/mL (≈ 115 µM)
MIC [20]: 0.25 µg/mL (≈ 0.451 µM)
MIC [21]: 4 µg/mL (≈ 7.21 µM)
MIC (Clostridium cadaveris): 4 µg/mL (≈ 7.21 µM)
